Experiment [1] relates to HL-60. Nature of the experiment: Cytotoxicity against human HL60 cells after 48 hrs by MTT assay. In kind it is functional, cell-based. The following applies: HL-60, 48 h. In outline:
(§1)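 Cells were exposed in hypoxia for 48 h with tirapazamine as the reference drug. Growth was read by MTT assay and IC50 was calculated by the LOGIT method.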
(In general: Tetrazolium assays rely on reduction of a dye to a coloured formazan, in cell work by metabolically active cells.)

The next experiment concerns K562. The experiment can be described thus: Cytotoxicity against human K562 cells after 48 hrs by MTT assay. The experiment is classed as functional, cell-based. The following applies: K562, 48 h. The method in brief: as §1
Another experiment relates to HepG2. Nature of the experiment: Cytotoxicity against human HepG2 cells after 48 hrs by MTT assay. The experiment is classed as functional, cell-based. The conditions noted are these: HepG2, 48 h. The method in brief: as §1
The next experiment concerns PC-3. The experiment can be described thus: Cytotoxicity against human PC3 cells after 48 hrs by MTT assay. The experiment is classed as functional, cell-based. The following applies: PC-3, 48 h. The method in brief: as §1
For experiment [2], the system named is MOLT-4. Nature of the experiment: Cytotoxicity against human Molt4 cells after 48 hrs by MTT assay. In kind it is functional, cell-based. The following applies: MOLT-4, 48 h. The method in brief:
as §1

In experiment [3] the test system is MOLT-4. Nature of the experiment: Cytotoxicity against human Molt4 cells in normoxia after 48 hrs. The conditions noted are these: MOLT-4, 48 h. The experiment is classed as functional, cell-based. In outline:
(§2)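 Cells were exposed for 48 h in either normoxia or hypoxia. IC50 was determined separately under each oxygen condition.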

Experiment [4] relates to MOLT-4. The experiment can be described thus: Cytotoxicity against human Molt4 cells in hypoxia after 48 hrs. In kind it is functional, cell-based. The conditions noted are these: MOLT-4, 48 h. The method in brief:
as §2

Experiment [5] concerns MOLT-4. The experiment can be described thus: Ratio of cytotoxicity against human Molt4 cells in normoxia to hypoxia after 48 hrs. In kind it is functional, cell-based. The conditions noted are these: MOLT-4, 48 h.
For experiment [6], the system named is HL-60. Nature of the experiment: Cytotoxicity against human HL60 cells in normoxia after 48 hrs. In kind it is functional, cell-based. The following applies: HL-60, 48 h. The method in brief:
as §2

Experiment [7] has as its system MOLT-4. Nature of the experiment: Induction of apoptosis in human Molt4 cells after 24 hrs at 2 uM. In kind it is functional. In outline: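 Cells were cultured in complete medium under 3% O2 with 2.0 μM compound for 24 h, alongside an untreated control. Lysed nuclei were stained with propidium iodide, and DNA content was analysed by flow cytometry on 20,000 events per test, scoring the apoptotic fraction. The experiment was done three times.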

In experiment [8] the test system is HL-60. Nature of the experiment: Cytotoxicity against human HL60 cells in hypoxia after 48 hrs. The conditions noted are these: HL-60, 48 h. In kind it is functional, cell-based. In outline:
as §2

The subject of experiment [9] is HL-60. Nature of the experiment: Ratio of cytotoxicity against human HL60 cells in normoxia to hypoxia after 48 hrs. The following applies: HL-60, 48 h. In kind it is functional, cell-based.
In experiment [10] the test system is MOLT-4. The experiment can be described thus: Reduction of mitochondrial membrane potential in human Molt4 cells after 12 hrs at 2 uM. The experiment is classed as functional, cell-based. In outline:
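Cells were treated with 2.0 μM compound for 12 h in hypoxia and then stained with JC-1. Flow cytometry read depolarization as a rise in the green:red fluorescence ratio. Values are means ± SD from three separate experiments, each run in triplicate.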

In experiment [11] the test system is MOLT-4. The experiment can be described thus: Increase in p53 level in human Molt4 cells in hypoxia after 24 hrs at 2 uM. The experiment is classed as functional, cell-based. The method in brief: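 Cells were exposed to 2.0 μM compound for 24 h in hypoxia, and p53 protein was measured by Western blot. The experiment was repeated three times.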

As usually defined, the IC50 is the concentration that inhibits the measured activity by half. The low end stands for inhibition by little substance, the high end for a need for much substance.

Active and inactive are the calls of the source. No cut-off for these calls is given here.

Regarding `[O-][n+]1nc(N2CCOCC2)[n+]([O-])c2ccccc21`, the IC50 in the experiment with HL-60 [1] is greater than 60 µM; in the experiment with K562 it was greater than 47 µM; with HepG2, greater than 95 µM; in the experiment with PC-3, greater than 95 µM; with MOLT-4 [2] it was greater than 16.1 µM.
Take `CCNc1n[n+]([O-])c2ccccc2[n+]1[O-]`: the IC50 in the experiment on HL-60 [1] was determined as 9 µM; in the experiment with K562, 4.5 µM; in the experiment on HepG2, 13.5 µM; in the experiment on PC-3 it was 13.3 µM; with MOLT-4 [2], 3.3 µM.
Regarding `Nc1n[n+]([O-])c2ccccc2[n+]1[O-]` [TIRAPAZAMINE], the IC50 stood at 7 µM in the experiment with HL-60 [1]; 5.2 µM in the experiment on K562; 19.1 µM in the experiment on HepG2; 22.3 µM in the experiment on PC-3; 15.8 µM in the experiment with MOLT-4 [3]; 4.6 µM with MOLT-4 [4]. Also, the results for the IC50 with HL-60 [6], with HL-60 [8] and in the experiment with MOLT-4 [2] were 16.1 µM, 7 µM and 4.6 µM, respectively. Also, the IC50 ratio in the experiment on MOLT-4 [5] turned out to be 3.43; in the experiment with HL-60 [9] it was 2.31. Also, in the experiment with MOLT-4 [7], the Activity worked out at 11%. The outcome with MOLT-4 [10] and in the experiment with MOLT-4 [11] was Active.
Regarding `[O-][n+]1nc(NCc2ccccc2Cl)[n+]([O-])c2ccccc21`, the IC50 came to 5.8 µM in the experiment on HL-60 [1]; 2.2 µM in the experiment with K562; 9.7 µM in the experiment on HepG2; 10.6 µM with PC-3; 2.3 µM in the experiment on MOLT-4 [2].
On the same counts, the results for `[O-][n+]1nc(NCCO)[n+]([O-])c2ccccc21` are 10.7 µM, 3.7 µM, 23.2 µM, 22.4 µM and 2.6 µM.
As for `[O-][n+]1nc(NCc2ccccc2)[n+]([O-])c2ccccc21`, the IC50 in the experiment on HL-60 [1] turned out to be 2.5 µM; in the experiment on K562 it was 1.9 µM; with HepG2, 8.2 µM; in the experiment with PC-3, 10.7 µM; in the experiment with MOLT-4 [3], 8.1 µM; in the experiment with MOLT-4 [4], 2.2 µM. In addition, the figures for the IC50 with HL-60 [6], with HL-60 [8] and in the experiment on MOLT-4 [2] were 6.3 µM, 2.5 µM and 2.2 µM, respectively. Besides, the results for the IC50 ratio in the experiment on MOLT-4 [5] and in the experiment on HL-60 [9] were 3.68 and 2.53, respectively. In the experiment on MOLT-4 [7], this compound came in with an Activity of 33%. Besides, the outcome with MOLT-4 [10] and in the experiment with MOLT-4 [11] was Active.
With `CCCCCCCCNc1n[n+]([O-])c2ccccc2[n+]1[O-]`, the IC50 in the experiment on HL-60 [1] turned out to be 7.2 µM; with K562, 4.7 µM; with HepG2, 17.4 µM; in the experiment on PC-3 it was 18.2 µM; in the experiment with MOLT-4 [2] it was 4.9 µM.
As for `[O-][n+]1nc(NC2CC2)[n+]([O-])c2ccccc21`, the IC50 in the experiment on HL-60 [1] worked out at 3.6 µM; with K562, 6.6 µM; in the experiment on HepG2 it was 13.3 µM; in the experiment with PC-3, 15.9 µM; in the experiment on MOLT-4 [2] it was 1.9 µM.
Take `[O-][n+]1nc(Nc2ccccc2)[n+]([O-])c2ccccc21`: the IC50 came to 2.9 µM with HL-60 [1]; 2.4 µM with K562; 15 µM in the experiment with HepG2; 17 µM in the experiment on PC-3; 1.4 µM in the experiment on MOLT-4 [2].
On the same counts, the results for `Cc1ccc(Nc2n[n+]([O-])c3ccccc3[n+]2[O-])cc1` are 1.5 µM, 2.5 µM, 10.6 µM, 10.3 µM and 1.1 µM.
With `[O-][n+]1nc(NC2CCCCC2)[n+]([O-])c2ccccc21`, the IC50 in the experiment with HL-60 [1] stood at 2.5 µM; in the experiment with K562, 2.6 µM; in the experiment with HepG2, 9.5 µM; in the experiment on PC-3 it was 10.5 µM; with MOLT-4 [2] it was 1.3 µM.
`CCN(CC)c1n[n+]([O-])c2ccccc2[n+]1[O-]`: the IC50 is greater than 49 µM in the experiment with HL-60 [1]; greater than 55 µM in the experiment on K562; greater than 107 µM in the experiment on HepG2; greater than 107 µM in the experiment with PC-3; greater than 17.6 µM in the experiment on MOLT-4 [2].
On to `O=[N+]([O-])c1ccc(CNc2n[n+]([O-])c3ccccc3[n+]2[O-])cc1`, for which the IC50 was 1.4 µM in the experiment on HL-60 [1]; 3.1 µM in the experiment with K562; 7.7 µM in the experiment with HepG2; 7.4 µM with PC-3; 5 µM in the experiment on MOLT-4 [3]; 0.8 µM in the experiment with MOLT-4 [4]. The half-inhibitory concentration (IC50) turned out to be 6 µM with HL-60 [6], 1.4 µM with HL-60 [8] and 0.8 µM in the experiment on MOLT-4 [2]. In addition, the IC50 ratio in the experiment with MOLT-4 [5] worked out at 6.25; in the experiment with HL-60 [9], 4.29.
Regarding `COc1ccc(Nc2n[n+]([O-])c3ccccc3[n+]2[O-])cc1`, the IC50 with HL-60 [1] is 0.9 µM; with K562, 2.9 µM; in the experiment on HepG2, 10.1 µM; in the experiment with PC-3 it was 12 µM; in the experiment on MOLT-4 [3], 5.2 µM; in the experiment on MOLT-4 [4] it was 0.6 µM. For the same compound, the values for the IC50 in the experiment with HL-60 [6], in the experiment on HL-60 [8] and in the experiment with MOLT-4 [2] were 6.8 µM, 0.9 µM and 0.6 µM, respectively. The results for the IC50 ratio in the experiment with MOLT-4 [5] and with HL-60 [9] were 8.67 and 7.56, respectively. In the experiment with MOLT-4 [7], this compound displayed an Activity of 45%. The result in the experiment on MOLT-4 [10] and in the experiment with MOLT-4 [11] was Active.
Consider `Nc1ccccc1Nc1n[n+]([O-])c2ccccc2[n+]1[O-]`, for which the IC50 with HL-60 [1] was determined as 8.3 µM; in the experiment with K562, 10.6 µM; in the experiment with HepG2, 17.4 µM; in the experiment on PC-3 it was 16.1 µM; with MOLT-4 [2] it was 2.3 µM.
In the case of `C=CCNc1n[n+]([O-])c2ccccc2[n+]1[O-]`, the IC50 with HL-60 [1] is 25.8 µM; in the experiment on K562, 11.2 µM; with HepG2, greater than 56 µM; with PC-3 it was greater than 56 µM; with MOLT-4 [2], 3 µM.

For the origin of these results see ChEMBL document CHEMBL1145315, “Synthesis and hypoxic-cytotoxic activity of some 3-amino-1,2,4-benzotriazine-1,4-dioxide derivatives” (Bioorg Med Chem Lett, 2006).
